RanGTP-Impb inh = disruptors of Ran-importin-beta complex formation – biochemical, FRET, CFP-Ran, YFP-importin-beta, homogeneous, primary screen | cell-free CFP-Ran/YFP-importin-beta FRET ratio | inhibition, % (concentration not given with the values) | hit rate 1.1% among 300,000;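 active = more than half of the replicate wells show a fall in the fluorescence ratio signal beyond about 16%, limit read from the data, passing the limit was not always enough; inconclusive = exactly half of the replicate wells pass the set limit; inactive = fewer than half of replicates pass the limit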
CaV13 FRET inh = Disruptors of the CACNA1D IQ motif to Ca2+-dependent inactivation inhibitor domain association, primary screening, Förster resonance energy transfer in intact living …; HEK cells, CFP/YFP FRET ICDI-IQ, plate reader, 10 min; percent FRET-ratio fall versus neutral wells; inhibition, % at 12.3 µM; hit rate 0.098% among 340,000;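 active = mean replicate inhibition of at least 30% and at least 1% of replicates passing that level; inconclusive = only one of the two criteria is met; inactive = neither criterion is met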
Hck-Nef inh = blocks Nef-activated human Hck kinase | inhibition, % at 20 µM | Recombinant Hck-YEEI plus Nef, Z-Lyte FRET kinase assay | hit rate 0.68% among 220,000 | P08631;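 active = Hck-Nef kinase inhibition above about 50%, limit read from the data; inactive = inhibition below that limit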
Runt-SMMHC FRET = inhibitors of human RUNX1 Runt domain binding to CBFb-SMMHC | Q01196+Q13951 | Cerulean-Runt/Venus-CBFb-SMMHC FRET ratio 530/480, 1 h | inhibition, % at 20 µM | hit rate 0.74% among 220,000 | AID 1434;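 active = mean inhibition across duplicate retests at 20 µM reaching about 50%, limit read from the data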;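 also: inhibitors lower the FRET ratio by blocking Runt binding to CBFb-SMMHC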
Target sequence (Q01196 whole entry, looked up, the tested form may be a part): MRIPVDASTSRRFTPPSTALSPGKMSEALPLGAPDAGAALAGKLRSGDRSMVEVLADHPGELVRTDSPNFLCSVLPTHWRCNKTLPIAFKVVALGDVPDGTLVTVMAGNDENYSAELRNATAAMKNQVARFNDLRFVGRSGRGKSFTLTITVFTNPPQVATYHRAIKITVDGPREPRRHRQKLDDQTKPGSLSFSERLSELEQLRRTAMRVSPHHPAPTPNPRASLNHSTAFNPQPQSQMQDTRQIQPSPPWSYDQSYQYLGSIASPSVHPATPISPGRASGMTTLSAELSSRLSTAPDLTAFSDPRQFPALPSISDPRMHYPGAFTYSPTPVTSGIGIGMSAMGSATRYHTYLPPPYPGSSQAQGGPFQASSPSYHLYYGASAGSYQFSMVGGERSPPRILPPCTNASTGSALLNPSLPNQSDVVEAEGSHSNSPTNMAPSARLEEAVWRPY
Target sequence (Q13951 whole entry, looked up, the tested form may be a part): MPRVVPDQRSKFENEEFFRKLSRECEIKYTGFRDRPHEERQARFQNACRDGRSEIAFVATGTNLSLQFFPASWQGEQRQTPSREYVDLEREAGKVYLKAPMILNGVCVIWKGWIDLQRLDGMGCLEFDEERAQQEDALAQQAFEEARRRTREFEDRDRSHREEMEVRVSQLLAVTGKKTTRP
Runt-CBFb FRET = blocks binding of human RUNX1 Runt domain to CBFb; Q01196+Q13951; hit rate 0.46% among 220,000; inhibition, % at 20 µM; AID 1496; Cerulean-Runt/Venus-CBFb FRET ratio 530/480, 1 h;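 active = inhibition over about 50% at 20 µM in the single-dose screen, limit read from the data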
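Buffer or medium: Tris pH 7.5 buffer with BSA. Assay system: Cerulean-labeled Runt domain protein. Amount: each fluorescent fusion protein 100 nM. Read-out basis: loss of energy transfer signal. Incubation: 1 h compound exposure, room temperature. Probe or stimulus: Venus-CBFb binding partner, 100 nM. Detection: FRET, excitation 422 nm, emission at 530 and 480 nm.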
Of the large screens only hits and unclear results are named; the others gave an inactive call. The list is not random: actives were taken first. Their share in the collection is about 1.5%.

CCOc1ccc(OCC)c(NC(=O)CSCCc2ccccn2)c1	none
CCCN1CCN(C2CCCCC2NS(=O)(=O)c2ccccc2)CC1 (stereo unspecified)	none (no result: CaV13 FRET inh, Hck-Nef inh, Runt-SMMHC FRET, Runt-CBFb FRET)
CCOC(=O)c1c(/N=C/c2cccc(C)c2O)sc2c1CCN(C)C2	none (no result: CaV13 FRET inh)
Nc1nc2sc3c(c2c(=O)s1)CCCC3	none
C[C@@H](CC#N)CN1CC[C@H](C(C)(C)C)CCC1=O	CaV13 FRET inh 34 (no result: Hck-Nef inh, Runt-SMMHC FRET, Runt-CBFb FRET)
CCn1c(CNC(=O)c2cccs2)nnc1SCC(=O)NCCc1ccccc1	none
CCn1cc(S(=O)(=O)Nc2cc(C(=O)OC)ccc2C)cn1	RanGTP-Impb inh 32 (no result: Hck-Nef inh, Runt-SMMHC FRET, Runt-CBFb FRET)
CCCCNC(=O)C(C#N)c1nc2ccccc2nc1N1CCCC1 (stereo unspecified)	RanGTP-Impb inh 34.1, Runt-SMMHC FRET 67.3 (no result: CaV13 FRET inh)
CCO[C@@H]1OC(C(N)=O)=C[C@H](c2ccc(C(F)(F)F)cc2)[C@H]1CCCO	RanGTP-Impb inh 23.7
Cc1cc(NC(=O)C(C)Oc2ccc(Cl)cc2Cl)no1 (stereo unspecified)	RanGTP-Impb inh 38 (no result: Hck-Nef inh, Runt-SMMHC FRET, Runt-CBFb FRET)
COCCCNC(=O)c1c[nH]c2ccc(S(=O)(=O)N3CCc4ccccc43)cc2c1=O	none
COc1ccc(/C(O)=C2/C(=O)C(=O)N(CCN(C)C)C2c2ccccn2)cc1OC (stereo unspecified)	RanGTP-Impb inh 22.8
O=C(O)CCSCCC(=O)O	none
CCCCCCc1cc2cc(C(=O)OCC)c(=O)oc2cc1O	RanGTP-Impb inh 190, Hck-Nef inh active, Runt-SMMHC FRET 84
CC1(N2CCCCC2)CC2(O)C(=[N+]1[O-])CCC/C2=N\O (stereo unspecified)	none
CC(C)Sc1nc2sc(-c3ccccc3)cc2c(=O)n1N	none (no result: RanGTP-Impb inh)
O=C(O)c1ccccc1-c1ccc(/C=C/c2cc(C(F)(F)F)[nH]c(=O)n2)o1	Runt-SMMHC FRET 87, Runt-CBFb FRET 68
CCCCN(Cc1ccccc1)S(=O)(=O)c1ccc2[nH]c(=O)oc2c1	none
O=C(Nc1ccc2oc(-c3ccc(Cl)c(Cl)c3)nc2c1)c1ncn[nH]1	none
O=C(CNC(=O)c1ccc(Oc2ccccc2)cc1)OC1CCCCC1=O (stereo unspecified)	none (no result: CaV13 FRET inh)
CN1CCc2c(sc(/N=C/c3cccs3)c2C(N)=O)C1	RanGTP-Impb inh inconclusive, Runt-SMMHC FRET 65, Runt-CBFb FRET 81 (no result: CaV13 FRET inh)
Cc1cc(/C=N/NC(N)=S)c(O)c(/C=N/NC(N)=S)c1	RanGTP-Impb inh 60
COc1cc(C2=NOC(C(=O)Nc3cc(C)on3)C2)cc(OC)c1OC (stereo unspecified)	RanGTP-Impb inh 20
CC(OC(=O)c1ccc(-n2cnnn2)cc1)C(=O)Nc1ccccc1[N+](=O)[O-] (stereo unspecified)	none (no result: RanGTP-Impb inh, Hck-Nef inh, Runt-SMMHC FRET, Runt-CBFb FRET)
NC1=C(c2ccc([N+](=O)[O-])cc2)C(=O)CO1	none
COc1cc2c(C#N)c(N3CCN(C)CC3)nc(N)c2c(N)n1	none
COc1cc(-c2ccc3c(=O)c4ccccc4sc3c2)cc(OC)c1OC	none (no result: RanGTP-Impb inh, Hck-Nef inh, Runt-SMMHC FRET, Runt-CBFb FRET)
CCOc1ccc2nc(N3CCOCC3)nc(C)c2c1	RanGTP-Impb inh 58.4, Runt-SMMHC FRET 78.7, Runt-CBFb FRET 73.7 (no result: CaV13 FRET inh)
O=c1oc2ccc3ccccc3c2c2c1SC(C(F)(F)F)C2 (stereo unspecified)	Runt-SMMHC FRET 54 (no result: CaV13 FRET inh)
CC(=O)Oc1ccc(-c2cc3c(OC(C)=O)cc(OC(C)=O)cc3oc2=O)cc1	RanGTP-Impb inh 123 (no result: CaV13 FRET inh, Hck-Nef inh, Runt-SMMHC FRET, Runt-CBFb FRET)
CCCCCCNC(=O)c1ncn[nH]1	none
CCc1noc(C)c1C(=O)Nc1cc(Cl)ccc1N1CCCC1	none (no result: Hck-Nef inh, Runt-SMMHC FRET, Runt-CBFb FRET)
CCOC(=O)c1cc2ccc(OC(=O)c3ccco3)cc2oc1=O	RanGTP-Impb inh 182, Hck-Nef inh 136, Runt-SMMHC FRET 62
O=C(O)CCC(=O)Nc1ccc(Br)c(Cl)c1	Runt-CBFb FRET 100 (no result: CaV13 FRET inh)
c1cnc2nc(-c3ccc4c(c3)OCO4)cn2c1	none
Cc1c(O)c(CN(C)C)cc2c1oc(=O)c1ccccc12	none
CCOC(=O)C1=C(CSc2nc3c(cc2C#N)CN(C)CC3)OC(N)=C(C#N)C1c1ccc(F)cc1 (stereo unspecified)	RanGTP-Impb inh 19, Runt-SMMHC FRET 63
CCC(=O)N1N=C(c2ccc(NS(=O)(=O)CC)cc2)CC1c1ccc(C)cc1 (stereo unspecified)	none
COCCNC(=O)c1cc2cc3ccc(OC)cc3nc2o1	none (no result: Hck-Nef inh, Runt-SMMHC FRET, Runt-CBFb FRET)
CN1CCN(S(=O)(=O)c2ccc(Oc3ccc(Br)cc3F)nc2)CC1	none (no result: Hck-Nef inh, Runt-SMMHC FRET, Runt-CBFb FRET)
O=C(Cn1cnc2ccccc2c1=O)Nc1nc2ccccc2s1	none
Cc1ccc2nc3c(cc(C(=O)NCCN4CCOCC4)c(=N)n3CCCN3CCOCC3)c(=O)n2c1	RanGTP-Impb inh 143 (no result: CaV13 FRET inh, Hck-Nef inh, Runt-SMMHC FRET, Runt-CBFb FRET)
CCOP(=O)(OCC)C(Nc1ccccc1)c1cc(OC)ccc1OC (stereo unspecified)	none
CSc1n[nH]c(-c2sccc2OCc2ccc(C)cc2)n1	none
CCCCCCc1cc2cc(S(=O)(=O)c3ccc(F)c(Cl)c3)c(=O)oc2cc1O	RanGTP-Impb inh 130, Hck-Nef inh 55, Runt-SMMHC FRET 63
COc1cc(-c2ccc3c(=O)c4ccccc4n(C)c3c2)cc(OC)c1OC	RanGTP-Impb inh 57 (no result: Hck-Nef inh, Runt-SMMHC FRET, Runt-CBFb FRET)
CC1(OC(=O)CCc2ccccc2)C(=O)C=C2C=C(c3ccsc3)OC=C2C1=O (stereo unspecified)	Hck-Nef inh 71 (no result: CaV13 FRET inh)
CCC(C)COC(=O)C(C#N)c1nc2ccccc2nc1N1CCCCC1 (stereo unspecified)	RanGTP-Impb inh 23.1
O=C(O)c1ccc(N=c2oc3cc(O)ccc3cc2C(=O)NCc2ccccc2)cc1	RanGTP-Impb inh 168.8, Runt-SMMHC FRET 88.4
Cn1c(-c2ccc3c(c2)OCO3)cc(=O)c2ccccc21	none (no result: CaV13 FRET inh)
CN1CCN(c2nc3ccccc3nc2C(C#N)S(=O)(=O)c2ccccc2)CC1 (stereo unspecified)	RanGTP-Impb inh 64
CC1CCN(C(=O)CSc2nnc(Cc3cccn3C)n2CCc2ccccc2)CC1	none
Cc1nn(Cc2ccc([N+](=O)[O-])cc2)c(=O)n1-c1ccc(Cl)cc1	none
COCCOC(=O)c1[nH]c2c(c1C)C(=O)CC(c1ccc(F)cc1)C2 (stereo unspecified)	none
C=CCn1c(SCC(=O)NCC(c2ccccc2)N(C)C)nc2sc3c(c2c1=O)CCC3 (stereo unspecified)	none (no result: RanGTP-Impb inh, Hck-Nef inh, Runt-SMMHC FRET, Runt-CBFb FRET)
Cc1nnc(SCC(=O)c2ccc(S(=O)(=O)N3CCOCC3)cc2)n1-c1ccccc1	none
CCOCCCn1c(=NC(=O)c2cccs2)c(C#N)cc2c(=O)n3ccccc3nc21	RanGTP-Impb inh 105, Runt-SMMHC FRET 81, Runt-CBFb FRET 86
Cn1c2ccccc2c(=O)c2ccc(-c3ccc4c(c3)OCO4)cc21	RanGTP-Impb inh 49 (no result: Hck-Nef inh, Runt-SMMHC FRET, Runt-CBFb FRET)
CCc1cc(=O)oc2c(CN3CCCC3)c(O)c(Cl)cc12	RanGTP-Impb inh inconclusive, Hck-Nef inh 102, Runt-SMMHC FRET 146, Runt-CBFb FRET 99
COc1ccc(-c2cc(C(F)(F)F)n3nc(C(=O)NCCCN4CCOCC4)cc3n2)cc1	none
O=C(NCc1ccccc1)c1cc2ccc(O)cc2oc1=O	RanGTP-Impb inh 186.4 (no result: Hck-Nef inh, Runt-SMMHC FRET, Runt-CBFb FRET)
Cc1ccc(N2C(=O)C3Sc4[nH]c(=O)sc4C(c4ccccc4)C3C2=O)cc1 (stereo unspecified)	none (no result: RanGTP-Impb inh, CaV13 FRET inh)
